The list is not random: actives were taken first. Their share in the collection is about 2.5%.
SENP6 inh: SENP6 protease inhibitors, primary screen, biochemical, luminescence, uHTS; inhibition, % at 10 µM; hit rate 1.8% among 330,000; AID 2599, 2010; Recombinant SENP6 catalytic domain, aminoluciferin luminescence;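 active = inhibition above about 50% at the single tested dose, limit read from the data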;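 note: plate controls were DMSO wells with enzyme for no effect and DMSO wells lacking enzyme for full effect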
SENP8 block-1: human SENP8 protease inhibitors, primary screen, biochemical, fluorescence, Nedd8 protein substrate, uHTS; recombinant SENP8; hit rate 0.64% among 360,000; AID 602440, 2012; Sentrin-specific protease 8 (Homo sapiens), Q96LD8; inhibition, % at 20 µM; in the data active = inhibition mostly above about 40%, no sharp cut-off; inactive = mostly below about 27%
Target sequence (Q96LD8 whole entry, looked up): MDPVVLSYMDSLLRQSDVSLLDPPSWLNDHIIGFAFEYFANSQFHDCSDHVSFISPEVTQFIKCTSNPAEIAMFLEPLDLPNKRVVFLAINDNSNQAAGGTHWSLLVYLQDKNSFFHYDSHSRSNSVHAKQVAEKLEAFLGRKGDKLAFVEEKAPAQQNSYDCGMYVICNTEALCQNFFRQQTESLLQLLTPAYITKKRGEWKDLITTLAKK
SENP8 block-2: SENP8 protease inhibitors, primary screen, biochemical, luminescence; Sentrin-specific protease 8 (Homo sapiens), Q96LD8; purified SENP8, Z-RLRGG-aminoluciferin cleavage; inhibition, % at 10 µM; hit rate 1.2% among 330,000; in the data active = inhibition above about 50%
SENP1 inh: human SENP1 catalytic domain inhibitors, primary screen, biochemical, FRET, uHTS | hit rate 0.21% among 360,000 | AID 624204, 2012 | recombinant SENP1 catalytic domain, CyPet-SUMO1-YPet FRET cleavage | Sentrin-specific protease 1 (Homo sapiens), Q9P0U3 | inhibition, % at 10 µM;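 active = inhibition at least 30% at 10 µM, raw YFP signal under a set limit, fluorescence ratio 0.5 to 1.5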;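 note: 0% = enzyme with DMSO and 100% = no enzyme wells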
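System: Recombinant human SENP1 catalytic domain, His6-tagged | Incubation: Enzyme reaction for 50 min at room temperature, dark | Medium: Tris pH 8 with BME, BSA, NP40 and catalase | Also added: 25 nM SUMO1 FRET substrate | Compound: 10 µM single point, 0.5% DMSO | Measured by: FRET fluorescence in CFP and YFP emission channels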
SENP7 block: SENP7 protease inhibitors, primary screen, biochemical, luminescence, uHTS; hit rate 1.5% among 330,000; Sentrin-specific protease 7 (Homo sapiens), Q9BQF6; inhibition, % at 5 µM; recombinant SENP7, Z-RLRGG-aminoluciferin luminescence, 40 min;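 active = inhibition above about 50% at the single test dose, limit read from the data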;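 note: plate controls were DMSO with enzyme for no effect and no enzyme buffer wells for full effect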
Target sequence (Q9BQF6 706-1050 limits assumed): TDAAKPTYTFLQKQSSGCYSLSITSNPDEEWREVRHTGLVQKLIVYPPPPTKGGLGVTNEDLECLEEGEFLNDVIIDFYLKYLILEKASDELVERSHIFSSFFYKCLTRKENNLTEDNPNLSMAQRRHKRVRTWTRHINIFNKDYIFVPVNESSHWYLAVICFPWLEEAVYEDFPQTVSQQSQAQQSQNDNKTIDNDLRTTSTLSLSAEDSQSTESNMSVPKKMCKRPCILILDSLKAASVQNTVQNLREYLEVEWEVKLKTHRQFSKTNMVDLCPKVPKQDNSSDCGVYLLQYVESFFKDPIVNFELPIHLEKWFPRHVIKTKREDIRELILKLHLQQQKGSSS
SENP8 conf: human SENP8 protease inhibitors, confirmation, biochemical, Nedd8 protein substrate, single concentration; shares compounds with SENP8 block-1; purified SENP8, Nedd8-AMC/pro-Nedd8 cleavage fluorescence, 30 min; inhibition, % at 25 µM; hit rate 15% among 1,400; in the data active = inhibition mostly above about 39%, no sharp cut-off; inactive = mostly below about 34%
Starred values were filed as active, the others as inactive.

For Cc1c(C(=O)O)oc2ccc(S(=O)(=O)N3CCC(C)CC3)cc12 the results were SENP6 inh -2.9, SENP8 block-1 13.2, SENP8 block-2 -2.2, SENP1 inh -0.8 and SENP7 block 2.9.
For CCOc1ccc(N=Cc2c(O)cc(C)oc2=O)cc1 the results were SENP6 inh -18.0, SENP8 block-1 -32.5, SENP8 block-2 -30.2, SENP1 inh 1.4 and SENP7 block -16.8.
Cc1ccc(C)c(-n2c(SCC(=O)NC(C(=O)O)C(C)C)nnc2-c2cccc(Cl)c2)c1 (centres undefined) was read as SENP6 inh -13.3, SENP8 block-1 -1.8, SENP8 block-2 -7.1, SENP1 inh 1.3 and SENP7 block -2.8.
O=C(O)c1ccc(N2CCCS2(=O)=O)cc1 was read as SENP6 inh 0.7, SENP8 block-1 -2.4, SENP8 block-2 2.3, SENP1 inh 1.5 and SENP7 block 6.9.
For O=c1c(-c2ccc(O)cc2O)coc2cc(O)cc(O)c12 the results were SENP6 inh 7.7, SENP8 block-1 54.8*, SENP8 block-2 3.8, SENP1 inh 2.1, SENP7 block -2.5 and SENP8 conf 21.7.
CCCc1cc(=O)[nH]c(SCC(=O)Nc2ncc(S(=O)(=O)c3ccc([N+](=O)[O-])cc3)s2)n1 was read as SENP6 inh -6.9, SENP8 block-1 47.4*, SENP8 block-2 -0.4, SENP1 inh 0.1, SENP7 block -2.3 and SENP8 conf 20.8.
Cc1cccc(C(=O)NC2C(=O)NNC2c2ccc(Cl)cc2)c1 (centres undefined) was read as SENP6 inh 18.6, SENP8 block-1 44.5*, SENP8 block-2 -2.2, SENP1 inh 0.7, SENP7 block 14.3 and SENP8 conf 22.4.
Screening COc1cccc(N=Nc2c(=O)[nH]n3c(=O)cc(C)[nH]c23)c1 returned SENP6 inh 12.5, SENP8 block-1 47.5*, SENP8 block-2 -3.8, SENP1 inh 2.8, SENP7 block -6.5 and SENP8 conf 32.1.
`CC(C)C[C@H](N)C(=O)N1CCC(C(=O)N[C@H](C(=O)NC(C)c2ccccc2)C(C)C)CC1` (some centres undefined) gave SENP6 inh 6.9, SENP8 block-1 42.0*, SENP8 block-2 3.9, SENP1 inh -0.4, SENP7 block -7.9 and SENP8 conf 11.2.
`COc1ccc(NC(=O)NCc2ccc3c(c2)OCO3)cc1` gave SENP6 inh 4.6, SENP8 block-1 16.1, SENP8 block-2 5.6, SENP1 inh 3.1 and SENP7 block 2.6.
For Cc1ccc(Sc2ncccc2O)cc1 the results were SENP6 inh -1.5, SENP8 block-1 10.4, SENP8 block-2 -5.9, SENP1 inh 0.6 and SENP7 block -3.9.
`CC1=NN(c2ccccc2)C(=O)C1C(=S)SC1CC(=O)NC1=O` (centres undefined) gave SENP8 block-1 44.9*, SENP1 inh 4.5 and SENP8 conf 16.6.
Screening O=C(NCc1ccccc1)c1ccccc1 returned SENP8 block-1 62.2*, SENP1 inh 1.9 and SENP8 conf 18.4.
Screening O=C1c2ccccc2NC(c2ccc(O)c(O)c2)N1c1ccccc1Cl (centres undefined) returned SENP6 inh -11.0, SENP8 block-1 -298.5, SENP8 block-2 -0.4, SENP1 inh 2.0 and SENP7 block 3.6.
For CN(C(=O)COC(=O)c1cc2c(s1)CCCCC2)C1CCS(=O)(=O)C1 (centres undefined) the results were SENP6 inh -2.6, SENP8 block-1 3.6, SENP8 block-2 -7.6, SENP1 inh -1.1 and SENP7 block -2.1.
Screening CCOC(=O)c1sc(C)c2c(=O)n(CC(=O)c3ccc(Br)cc3)nnc12 returned SENP6 inh -8.9, SENP8 block-1 40.5*, SENP8 block-2 -6.4, SENP1 inh 0.4, SENP7 block 3.6 and SENP8 conf 17.9.
`O=[N+]([O-])c1ccc(-[n+]2nc(-c3ccccc3)nn2-c2ccccc2)cc1` gave SENP6 inh -1.3, SENP8 block-1 49.9*, SENP8 block-2 12.9, SENP1 inh 1.7, SENP7 block 10.1 and SENP8 conf 45.3*.
Screening Cc1ccc(S(=O)(=O)NC(=O)C2(C)CCN2C(=O)c2ccccc2CCc2ccccc2)nc1 (centres undefined) returned SENP8 block-1 10.5 and SENP1 inh -0.8.
Screening CC(=O)NC(c1ccc(F)c(F)c1)c1nc(-c2cc3ccccc3o2)cs1 (centres undefined) returned SENP8 block-1 1.1 and SENP1 inh 0.5.
`Nc1scc2c(C(=O)O)nn(-c3ccccc3)c(=O)c12` gave SENP6 inh -17.5, SENP8 block-1 40.2*, SENP8 block-2 11.6, SENP1 inh -2.5, SENP7 block 5.5 and SENP8 conf 20.4.
For COc1ccc(S(N)(=O)=O)cc1C(=O)N(C)CC(=O)Nc1ccc(N2CCOCC2)cc1 the results were SENP6 inh -14.0, SENP8 block-1 10.4, SENP8 block-2 -8.0, SENP1 inh -1.3 and SENP7 block -5.6.
COCCCNC1=C(Cl)C(=O)c2ccccc2C1=O was read as SENP6 inh 31.5, SENP8 block-1 37.4, SENP8 block-2 6.4, SENP1 inh 5.1 and SENP7 block 16.7.
COCCN(C(=O)CSc1nc(-c2ccccc2)cn1N)c1c(N)n(Cc2ccccc2)c(=O)[nH]c1=O was read as SENP6 inh 10.4, SENP8 block-1 -35.0, SENP8 block-2 -2.9, SENP1 inh -0.1 and SENP7 block 4.7.
C/C(=N/O)c1ccccn1 was read as SENP6 inh -7.7, SENP8 block-1 50.9*, SENP8 block-2 -3.5, SENP1 inh 1.1, SENP7 block 2.5 and SENP8 conf 5.4.
`CCOC(=O)c1n[nH]n(-c2cc(Cl)cc(Cl)c2)c1=O` gave SENP6 inh -12.7, SENP8 block-1 6.4, SENP8 block-2 3.6, SENP1 inh -0.4 and SENP7 block -8.4.
For CC1(C)C(=O)C=CC(=O)C(C)(C)C(=O)C=CC(=O)C(C)(C)C2=CC=C(O2)C(C)(C)C(=O)C=CC1=O the results were SENP8 block-1 47.5*, SENP1 inh 6.9 and SENP8 conf 11.5.
`CC1=C/C(=C\C=C(C#N)C#N)N(C)c2ccccc21` gave SENP6 inh -19.1, SENP8 block-1 49.8*, SENP8 block-2 4.0, SENP1 inh 71.5*, SENP7 block 3.1 and SENP8 conf 10.2.
Screening O=c1cc(CO)[nH]cc1OCc1ccccc1 returned SENP6 inh -15.6, SENP8 block-1 45.9*, SENP8 block-2 -4.7, SENP1 inh 1.3, SENP7 block -2.3 and SENP8 conf 12.1.

High-throughput results (PubChem BioAssay)
